Assay [1] concerns Rattus norvegicus. The assay is described as follows: The compound was evaluated for the % peak inhibition of angiotensin II pressor response for dose of 1.0 mg/kg intravenous administration in conscious rats. It counts as functional. The method in brief: (§1)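 Conscious normotensive rats received antagonists as potassium salts, iv or po. Pressor responses to exogenous AII were measured repeatedly after dosing and reported as % peak inhibition (mean ± SE) and duration of action in h. Methoxamine pressor response served as a specificity check.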

For assay [2], the target named is T1, Type-2 angiotensin II receptor (Rattus norvegicus, UniProt P35351).
T1 sequence (P35351 whole entry): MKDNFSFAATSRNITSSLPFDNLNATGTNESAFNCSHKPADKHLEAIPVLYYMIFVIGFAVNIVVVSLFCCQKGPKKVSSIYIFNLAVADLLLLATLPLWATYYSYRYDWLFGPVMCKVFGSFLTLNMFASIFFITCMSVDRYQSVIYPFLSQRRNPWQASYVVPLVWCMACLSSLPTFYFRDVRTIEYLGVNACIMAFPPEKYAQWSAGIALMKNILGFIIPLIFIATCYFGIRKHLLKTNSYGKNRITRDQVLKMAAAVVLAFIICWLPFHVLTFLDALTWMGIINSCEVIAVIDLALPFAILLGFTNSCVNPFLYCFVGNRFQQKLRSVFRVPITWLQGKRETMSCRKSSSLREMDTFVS
The assay can be described thus: In vitro binding affinity for angiotensin II AT2 receptor in rat midbrain. The method in brief:
(§2)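 Radioligand binding IC50 values. AT1 was measured on rabbit aortic receptor preparations and AT2 on rat midbrain receptor preparations.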

Assay [3] has as its system Rattus norvegicus. The assay can be described thus: The duration of action for the % peak inhibition of angiotensin II pressor response for dose of 1.0 mg/kg intravenous administration in conscious rats. It counts as functional. An outline of the steps:
as §1

Assay [4] concerns the target T2, Type-1 angiotensin II receptor (Oryctolagus cuniculus, UniProt P34976).
T2 sequence (P34976 whole entry): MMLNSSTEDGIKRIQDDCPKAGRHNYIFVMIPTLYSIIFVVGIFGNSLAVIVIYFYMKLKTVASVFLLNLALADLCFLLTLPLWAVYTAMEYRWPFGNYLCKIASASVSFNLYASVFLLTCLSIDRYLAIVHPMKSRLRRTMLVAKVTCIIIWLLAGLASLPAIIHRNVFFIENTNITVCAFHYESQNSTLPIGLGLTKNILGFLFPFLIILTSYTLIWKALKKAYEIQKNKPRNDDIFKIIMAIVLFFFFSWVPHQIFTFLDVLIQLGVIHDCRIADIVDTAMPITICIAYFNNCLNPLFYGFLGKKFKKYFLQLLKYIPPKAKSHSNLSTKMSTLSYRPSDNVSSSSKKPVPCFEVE
The assay can be described thus: In vitro binding affinity for angiotensin II AT1 receptor in rabbit aorta. The class given is tissue-based. The method in brief:
as §2

Assay [5] relates to Canis familiaris. The assay is described as follows: The compound was evaluated for the ED50 for inhibition of A II pressor response in dogs for intravenous administration.
Assay [6] concerns the target T3, Angiotensin II receptor (Rattus norvegicus) (UniProt P29089+P25095+P35351).
In assay [7] the test system is Macaca mulatta. The assay can be described thus: The compound was evaluated for the ED50 for inhibition of A II pressor response in rhesus monkeys for peroral administration.
In assay [8] the target is T3, Angiotensin II receptor (Rattus norvegicus). The source holds these as a separate data set.
The subject of assay [9] is Rattus norvegicus. The assay is described as follows: The duration of action for the % peak inhibition of angiotensin II pressor response for dose of 0.03 mg/kg intravenous administration in conscious rats.
A short description of assay [10]: Ratio of the of A II pressor responses in rhesus monkey, p.o./i.v. It counts as functional. An outline of the steps:
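Sodium/volume-depleted rhesus monkeys dosed iv or orally; inhibition of the AII pressor response tracked over time. Ratio is oral ED50 divided by iv ED50.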

Assay [11] deals with Macaca mulatta. The assay can be described thus: The compound was evaluated for the ED50 for inhibition of A II pressor response in rhesus monkeys for intravenous administration.
Assay [12] relates to Rattus norvegicus. The assay can be described thus: The compound was evaluated for the ED50 for inhibition of A II pressor response in rats for intravenous administration.
The subject of assay [13] is Rattus norvegicus. The assay is described as follows: The compound was evaluated for the % peak inhibition of angiotensin II pressor response for dose of 0.1 mg/kg peroral administration in conscious rats. Conditions: route oral. It counts as functional. The method in brief: as §1
Assay [14] concerns Rattus norvegicus. The assay is described as follows: The duration of action for the % peak inhibition of angiotensin II pressor response for dose of 1.0 mg/kg peroral administration in conscious rats. It counts as functional. The conditions noted are these: route oral. An outline of the steps: as §1
In assay [15] the test system is Rattus norvegicus. The assay can be described thus: The compound was evaluated for the % peak inhibition of angiotensin II pressor response for dose of 1.0 mg/kg peroral administration in conscious rats. The class given is functional. The conditions noted are these: route oral. An outline of the steps:
as §1

Assay [16] has as its target T3, Angiotensin II receptor (Rattus norvegicus). This is another data set of the same source.
Assay [17] is described as follows: Ratio of the of A II pressor responses in dog, p.o./i.v. The class given is functional. The method in brief:
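Conscious normotensive mongrel dogs with an arterial catheter for continuous mean arterial pressure and vein catheters for dosing. Patency checked with norepinephrine 1.6 μg/kg iv. AII 0.1 μg/kg iv boluses given at –45, –30 and –15 min. Antagonist given iv or by oral gavage at 0 min, then AII rechallenged repeatedly to 6 h (24 h if needed). Ratio is oral ED50 divided by iv ED50.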

The test system of assay [18] is Canis familiaris. The assay is described as follows: The compound was evaluated for the ED50 for inhibition of A II pressor response in dogs for peroral administration.
Assay [19] deals with Rattus norvegicus. The assay can be described thus: The duration of action for the % peak inhibition of angiotensin II pressor response for dose of 0.1 mg/kg intravenous administration in conscious rats. It counts as functional. The method in brief: as §1
The subject of assay [20] is Rattus norvegicus. The assay can be described thus: The compound was evaluated for the % peak inhibition of angiotensin II pressor response for dose of 0.1 mg/kg intravenous administration in conscious rats. It counts as functional. An outline of the steps: as §1
Assay [21] in a line: Ratio of the of A II pressor responses in rat, p.o./i.v. It counts as functional. The method in brief:
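Conscious normotensive rats; potassium salt given iv or orally; inhibition of the pressor response to exogenous iv AII followed over time. Ratio is oral ED50 divided by iv ED50.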

Assay [22] has as its system Macaca mulatta. The assay can be described thus: The duration of action for the % peak inhibition of A II pressor response for dose of 0.1 mg/kg peroral administration in rhesus monkeys. The conditions noted are these: route oral.
Assay [23] has as its system Rattus norvegicus. The assay can be described thus: The compound was evaluated for the % peak inhibition of angiotensin II pressor response for dose of 0.3 mg/kg peroral administration in conscious rats. The conditions noted are these: route oral. It counts as functional. An outline of the steps:
as §1

Assay [24] deals with Rattus norvegicus. The assay can be described thus: The duration of action for the % peak inhibition of angiotensin II pressor response for dose of 0.3 mg/kg peroral administration in conscious rats. The class given is functional. Conditions: route oral. The method in brief: as §1
In assay [25] the test system is Rattus norvegicus. The assay can be described thus: The compound was evaluated for the ED50 for inhibition of A II pressor response in rat for intravenous administration.
Assay [26] has as its system Rattus norvegicus. The assay can be described thus: The compound was evaluated for the ED50 for inhibition of A II pressor response in rat for peroral administration.
The subject of assay [27] is Rattus norvegicus. The assay can be described thus: The duration of action for the % peak inhibition of angiotensin II pressor response for dose of 0.1 mg/kg perol administration in conscious rats. It counts as functional. An outline of the steps:
as §1

The subject of assay [28] is Rattus norvegicus. The assay can be described thus: The compound was evaluated for the % peak inhibition of angiotensin II pressor response for dose of 0.1 mg/kg perol administration in conscious rats. The class given is functional. An outline of the steps:
as §1

T3 sequence (P25095 whole entry, looked up, one chain of several): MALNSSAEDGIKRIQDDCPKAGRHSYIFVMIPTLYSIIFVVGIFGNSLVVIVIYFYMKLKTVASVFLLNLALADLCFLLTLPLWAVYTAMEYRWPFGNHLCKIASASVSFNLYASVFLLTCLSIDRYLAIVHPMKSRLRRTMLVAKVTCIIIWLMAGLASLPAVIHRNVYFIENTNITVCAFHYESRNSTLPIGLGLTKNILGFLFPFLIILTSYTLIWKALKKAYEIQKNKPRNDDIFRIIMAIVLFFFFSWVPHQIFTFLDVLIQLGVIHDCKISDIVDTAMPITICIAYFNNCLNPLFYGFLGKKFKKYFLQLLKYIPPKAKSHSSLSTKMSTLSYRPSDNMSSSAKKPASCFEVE
T3 sequence (P29089 whole entry, looked up, one chain of several): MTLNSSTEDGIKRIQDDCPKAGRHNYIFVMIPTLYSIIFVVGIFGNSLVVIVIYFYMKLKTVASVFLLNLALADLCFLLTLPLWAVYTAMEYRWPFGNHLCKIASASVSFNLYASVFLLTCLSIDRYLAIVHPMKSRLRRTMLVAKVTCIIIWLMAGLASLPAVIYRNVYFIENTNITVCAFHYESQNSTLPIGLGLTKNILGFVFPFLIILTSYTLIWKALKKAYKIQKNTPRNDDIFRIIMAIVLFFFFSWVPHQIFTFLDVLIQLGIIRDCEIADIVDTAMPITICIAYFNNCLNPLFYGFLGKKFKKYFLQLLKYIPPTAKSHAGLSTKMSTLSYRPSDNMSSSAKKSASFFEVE

Regarding `CCc1nc2c(C)cc(C)nc2n1Cc1ccc(-c2ccccc2S(=O)(=O)NC(C)=O)cc1`, at 1 mg/kg the inhibition in vivo in assay [1] was 100%. The IC50 in assay [2] is more than 10 µM; in [4], 2.2 nM. For the same compound, the Duration in assay [3] is 3.5 h.

Regarding `CCc1nc2c(C)cc(C)nc2n1Cc1ccc(-c2ccccc2S(=O)(=O)NC(=O)c2ccccc2)cc1`, the ED50 in assay [5] was found to be 0.017 mg/kg; in assay [7] it was 0.1 mg/kg; in assay [11], 0.036 mg/kg; in assay [12], 0.014 mg/kg; in [18], 0.035 mg/kg. In addition, the Duration is more than 5 h in [6]; 4 h in assay [8]; 6 h in assay [9]; more than 6 h in assay [14]; more than 5 h in assay [16]; 6 h in assay [19]. This compound also showed a Duration in assay [22] of approximately 3 h. Besides, the half-maximal inhibitory concentration (IC50) in assay [2] was found to be 2.9 µM; in assay [4], 0.2 nM. Also, the Ratio was 3 in [10], 2 in [17] and 5 in assay [21]. Also, the inhibition in vivo at 0.1 mg/kg in assay [13] was found to be 64%; in assay [20] it was 94%. For the same compound, 1 mg/kg produced 99% inhibition in vivo in assay [15].

`CCCCc1nc(Cl)c(C(=O)O)n1Cc1ccc(-c2ccccc2-c2nn[nH]n2)cc1` [CARBOXYLIC ACID METABOLITE] had an IC50 in assay [2] of 50 µM.

As for `CCc1nc2c(C)cc(C)nc2n1Cc1ccc(-c2ccccc2S(=O)(=O)NC(=O)C2CC2)cc1`, the IC50 in assay [2] stood at 2.4 µM; in assay [4], 0.68 nM. For the same compound, testing at 0.3 mg/kg in [23] gave an inhibition in vivo of 99%. Also, the Duration in assay [24] and in assay [19] was more than 6 h in each case. The compound further yielded an inhibition in vivo at 0.1 mg/kg in assay [20] of 95%.

In assay [2], `CCc1nc2c(C)cc(C)nc2n1Cc1ccc(-c2ccccc2-c2nn[nH]n2)cc1` [L-158809] showed an IC50 of 50 µM. Moreover, the results for the 50% effective dose (ED50) in assay [25] and in [26] were 0.029 mg/kg and 0.023 mg/kg, respectively. The Duration in assay [27] and in [19] was more than 6 h in each case. Also, the results for the inhibition in vivo at 0.1 mg/kg in [28] and in assay [20] were 75% and 85%, respectively.

Turning to `CCCC(=O)NS(=O)(=O)c1ccccc1-c1ccc(Cn2c(CC)nc3c(C)cc(C)nc32)cc1`, the inhibition in vivo at 1 mg/kg in [1] was 99%. The IC50 in [2] stood at 3.6 µM; in assay [4] it was 0.27 nM. In assay [3], this compound returned a Duration of more than 6 h.

In the case of `CCCCc1nc(Cl)c(CO)n1Cc1ccc(-c2ccccc2-c2nnn[nH]2)cc1` [LOSARTAN], the ED50 in [25] stood at 0.28 mg/kg; in [26], 0.66 mg/kg.

On to `CCc1nc2c(C)cc(C)nc2n1Cc1ccc(-c2ccccc2S(=O)(=O)NC(=O)C(C)C)cc1`, for which the IC50 in assay [2] was 1.8 µM; in assay [4], 0.21 nM. Besides, the Duration in assay [19] turned out to be 5 h. Moreover, the inhibition in vivo at 0.1 mg/kg in assay [20] was found to be 100%.

The values above are taken from ChEMBL document CHEMBL1127415 (J Med Chem, 1994).
